# Data taken from ChEMBL document CHEMBL5346929, “Designed switch from covalent to non-covalent inhibitors of carboxylesterase Notum activity” (Eur J Med Chem, 2023).
# Assays:
# [1] = molecular target: T1, Palmitoleoyl-protein carboxylesterase NOTUM (Homo sapiens, UniProt Q6P988); experiment: Inhibition of human recombinant Notum (81 to T451 residues) expressed in HEK293S cells using OPTS as substrate incubated for 40 mins by microplate reader analysis
# T1 sequence (Q6P988 whole entry): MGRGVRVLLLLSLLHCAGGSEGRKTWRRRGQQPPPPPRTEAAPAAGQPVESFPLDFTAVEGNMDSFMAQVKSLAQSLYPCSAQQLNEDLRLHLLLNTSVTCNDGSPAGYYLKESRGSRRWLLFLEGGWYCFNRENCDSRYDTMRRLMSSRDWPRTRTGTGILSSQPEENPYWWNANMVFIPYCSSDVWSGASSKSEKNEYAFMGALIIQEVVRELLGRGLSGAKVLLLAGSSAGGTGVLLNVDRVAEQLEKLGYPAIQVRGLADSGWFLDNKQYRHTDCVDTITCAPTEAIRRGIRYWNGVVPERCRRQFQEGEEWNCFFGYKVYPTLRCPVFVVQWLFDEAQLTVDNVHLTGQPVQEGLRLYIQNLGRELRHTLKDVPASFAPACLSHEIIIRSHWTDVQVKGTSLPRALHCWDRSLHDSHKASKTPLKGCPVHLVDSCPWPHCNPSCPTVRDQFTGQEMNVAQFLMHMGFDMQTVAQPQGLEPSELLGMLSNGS
# [2] = molecular target: T1, Palmitoleoyl-protein carboxylesterase NOTUM; experiment: Inhibition of human recombinant Notum (81 to T451 residues) expressed in HEK293S cells using OPTS as substrate at 10 uM incubated for 40 mins by microplate reader analysis relative to control
# In short: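 Biochemical assay with the Notum 81–451 C330S construct and the synthetic fluorescent substrate OPTS.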
# [3] = system: liver microsomes (Mus musculus); experiment: Metabolic stability in mouse liver microsome assessed as intrinsic clearance measured upto 60 mins by LC-MS/MS analysis; details: read-out: CLH
Compound,IC50 [1],inhibition at 10 µM [2] [%],microsomal CLint [3] [µL/min/mg]
CC(=O)N1CCc2cc(C#N)ccc21,,20,
CCN1CCc2c(Cl)cccc21,,20,
O=C1CCCN1c1ccccc1,,20,
O=C1CCC2Cc3ccccc3N12 (racemic),,,74

# Now from value to molecule:
IC50 [1],inhibition at 10 µM [2] [%],microsomal CLint [3] [µL/min/mg],Compound
Not Active,< 20,,CC(=O)N1CCC(c2ccccc2)C1 (stereo unspecified)
,20,,CC(=O)n1ncc2ccccc21
,20,,CC(=O)N1CCS(=O)(=O)c2ccccc21
,20,,CC(=O)N(C)c1ccccc1C
Not Active,< 20,,CC(=O)n1cnc2ccccc21
